Assay results from ChEMBL document CHEMBL1127617, “Synthesis and biological evaluation of C-3'-modified analogs of 9(R)-dihydrotaxol” (J Med Chem, 1994).
Converted amounts (≈) assume the structure as drawn.

Assays:
[1] = Compound was tested for the concentration of agent which reduces the supernatant protein concentration (tubulin, 1 mg/mL) by 50%; ED50/ED50taxol; type: functional
Outline: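 Tubulin assembly assay with tubulin at 1 mg/mL, 15 min at 37 °C. Read-out is protein left in the supernatant. ED50 is the agent concentration that lowers supernatant protein by 50%. Value expressed as a ratio to the ED50 of taxol.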

[2] = tested on: B16-F10; experiment: In vitro cytotoxicity against B16F10 (mouse melanoma) cell line.; type: functional, cell-based
Outline: (§1)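 Inhibition of cell proliferation measured against untreated cells after 72 h incubation at 37 °C. Read-out by MTT colorimetric microtiter assay. IC50 taken as the agent concentration giving 50% inhibition of proliferation.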

[3] = tested on: A549; experiment: In vitro cytotoxicity against A549 (human lung carcinoma) cell line.; type: functional, cell-based; outline: as §1
[4] = tested on: P388; experiment: In vitro cytotoxicity against P388 (murine leukemia) cell line.; type: functional, cell-based; settings: Mus musculus; outline: as §1
[5] = tested on: HT-29; experiment: In vitro cytotoxicity against HT-29 (human colon adenocarcinoma) cell line.; type: functional, cell-based; outline: as §1

SMILES	Ratio [1]	IC50 [2]	IC50 [3]	IC50 [4]	IC50 [5]
CC(=O)O[C@@H]1C2=C(C)[C@@H](OC(=O)[C@H](O)[C@@H](NC(=O)OC(C)(C)C)C3CCCCC3)C[C@@](O)([C@@H](OC(=O)c3ccccc3)[C@@H]3[C@]4(OC(C)=O)CO[C@@H]4C[C@H](O)[C@@]3(C)[C@H]1O)C2(C)C	0.57	0.0057 µg/mL (≈ 0.00664 µM)	0.0065 µg/mL (≈ 0.00758 µM)	0.014 µg/mL (≈ 0.0163 µM)	0.005 µg/mL (≈ 0.00583 µM)
COC[C@H](NC(=O)c1ccccc1)[C@@H](O)C(=O)O[C@H]1C[C@@]2(O)[C@@H](OC(=O)c3ccccc3)[C@@H]3[C@]4(OC(C)=O)CO[C@@H]4C[C@H](O)[C@@]3(C)[C@@H](O)[C@H](OC(C)=O)C(=C1C)C2(C)C	3.14	> 0.1 µg/mL	> 0.1 µg/mL	> 0.1 µg/mL	0.079 µg/mL (≈ 0.0959 µM)
CC(=O)O[C@@H]1C2=C(C)[C@@H](OC(=O)[C@H](O)[C@H](C)NC(=O)OC(C)(C)C)C[C@@](O)([C@@H](OC(=O)c3ccccc3)[C@@H]3[C@]4(OC(C)=O)CO[C@@H]4C[C@H](O)[C@@]3(C)[C@H]1O)C2(C)C	1.08	0.019 µg/mL (≈ 0.0241 µM)	0.015 µg/mL (≈ 0.019 µM)	0.043 µg/mL (≈ 0.0544 µM)	0.0083 µg/mL (≈ 0.0105 µM)
CC[C@H](NC(=O)OC(C)(C)C)[C@@H](O)C(=O)O[C@H]1C[C@@]2(O)[C@@H](OC(=O)c3ccccc3)[C@@H]3[C@]4(OC(C)=O)CO[C@@H]4C[C@H](O)[C@@]3(C)[C@@H](O)[C@H](OC(C)=O)C(=C1C)C2(C)C	0.61	0.0032 µg/mL (≈ 0.00398 µM)	0.00083 µg/mL (≈ 0.00103 µM)	0.011 µg/mL (≈ 0.0137 µM)	0.0014 µg/mL (≈ 0.00174 µM)
CC(=O)O[C@@H]1C2=C(C)[C@@H](OC(=O)[C@H](O)[C@H](CC(C)C)NC(=O)OC(C)(C)C)C[C@@](O)([C@@H](OC(=O)c3ccccc3)[C@@H]3[C@]4(OC(C)=O)CO[C@@H]4C[C@H](O)[C@@]3(C)[C@H]1O)C2(C)C	0.95	0.0009 µg/mL (≈ 0.00108 µM)	0.00012 µg/mL (≈ 0.000144 µM)	0.00036 µg/mL (≈ 0.000433 µM)	0.00038 µg/mL (≈ 0.000457 µM)
CCCC[C@H](NC(=O)OC(C)(C)C)[C@@H](O)C(=O)O[C@H]1C[C@@]2(O)[C@@H](OC(=O)c3ccccc3)[C@@H]3[C@]4(OC(C)=O)CO[C@@H]4C[C@H](O)[C@@]3(C)[C@@H](O)[C@H](OC(C)=O)C(=C1C)C2(C)C	2.15	0.0097 µg/mL (≈ 0.0117 µM)	0.0095 µg/mL (≈ 0.0114 µM)	0.018 µg/mL (≈ 0.0216 µM)	0.0088 µg/mL (≈ 0.0106 µM)
CC(=O)O[C@@H]1C2=C(C)[C@@H](OC(=O)[C@H](O)[C@@H](NC(=O)OC(C)(C)C)c3ccccc3)C[C@@](O)([C@@H](OC(=O)c3ccccc3)[C@@H]3[C@]4(OC(C)=O)CO[C@@H]4C[C@H](O)[C@@]3(C)[C@H]1O)C2(C)C	0.87	0.0004 µg/mL (≈ 0.00047 µM)	0.003 µg/mL (≈ 0.00352 µM)	0.0025 µg/mL (≈ 0.00293 µM)	0.00016 µg/mL (≈ 0.000188 µM)
CC(=O)O[C@@H]1C2=C(C)[C@@H](OC(=O)[C@H](O)[C@@H](NC(=O)OC(C)(C)C)C(C)O)C[C@@](O)([C@@H](OC(=O)c3ccccc3)[C@@H]3[C@]4(OC(C)=O)CO[C@@H]4C[C@H](O)[C@@]3(C)[C@H]1O)C2(C)C (single isomer, unassigned) [listing 1 of 2 here]	0.8	–	–	–	–
CC(=O)O[C@@H]1C2=C(C)[C@@H](OC(=O)[C@H](O)[C@H](COc3ccccc3)NC(=O)c3ccccc3)C[C@@](O)([C@@H](OC(=O)c3ccccc3)[C@@H]3[C@]4(OC(C)=O)CO[C@@H]4C[C@H](O)[C@@]3(C)[C@H]1O)C2(C)C	5.81	0.084 µg/mL (≈ 0.0948 µM)	0.092 µg/mL (≈ 0.104 µM)	> 0.1 µg/mL	0.039 µg/mL (≈ 0.044 µM)
CC(=O)O[C@@H]1C2=C(C)[C@@H](OC(=O)[C@H](O)[C@@H](NC(=O)OC(C)(C)C)[C@H](O)CO)C[C@@](O)([C@@H](OC(=O)c3ccccc3)[C@@H]3[C@]4(OC(C)=O)CO[C@@H]4C[C@H](O)[C@@]3(C)[C@H]1O)C2(C)C	2.71	> 0.1 µg/mL	> 0.1 µg/mL	> 0.1 µg/mL	> 0.1 µg/mL
CC(=O)O[C@@H]1C2=C(C)[C@@H](OC(=O)[C@H](O)[C@@H](NC(=O)OC(C)(C)C)C(C)O)C[C@@](O)([C@@H](OC(=O)c3ccccc3)[C@@H]3[C@]4(OC(C)=O)CO[C@@H]4C[C@H](O)[C@@]3(C)[C@H]1O)C2(C)C (mixture of isomers)	1.2	–	–	–	–
CCCC[C@@H](NC(=O)OC(C)(C)C)[C@@H](O)C(=O)O[C@H]1C[C@@]2(O)[C@@H](OC(=O)c3ccccc3)[C@@H]3[C@]4(OC(C)=O)CO[C@@H]4C[C@H](O)[C@@]3(C)[C@@H](O)[C@H](OC(C)=O)C(=C1C)C2(C)C	9.74	> 0.1 µg/mL	> 0.1 µg/mL	> 0.1 µg/mL	0.067 µg/mL (≈ 0.0805 µM)
CCCCC[C@H](NC(=O)OC(C)(C)C)[C@@H](O)C(=O)O[C@H]1C[C@@]2(O)[C@@H](OC(=O)c3ccccc3)[C@@H]3[C@]4(OC(C)=O)CO[C@@H]4C[C@H](O)[C@@]3(C)[C@@H](O)[C@H](OC(C)=O)C(=C1C)C2(C)C	2	0.014 µg/mL (≈ 0.0165 µM)	0.012 µg/mL (≈ 0.0142 µM)	0.016 µg/mL (≈ 0.0189 µM)	0.016 µg/mL (≈ 0.0189 µM)
CC(=O)O[C@@H]1C2=C(C)[C@@H](OC(=O)[C@H](O)[C@@H](NC(=O)c3ccccc3)c3ccccc3)C[C@@](O)([C@@H](OC(=O)c3ccccc3)[C@@H]3[C@]4(OC(C)=O)CO[C@@H]4C[C@H](O)[C@@]3(C)[C@H]1O)C2(C)C	0.86	0.025 µg/mL (≈ 0.0292 µM)	0.019 µg/mL (≈ 0.0222 µM)	0.053 µg/mL (≈ 0.0619 µM)	0.08 µg/mL (≈ 0.0935 µM)
CC(=O)O[C@@H]1C2=C(C)[C@@H](OC(=O)[C@H](O)[C@@H](NC(=O)OC(C)(C)C)c3cscn3)C[C@@](O)([C@@H](OC(=O)c3ccccc3)[C@@H]3[C@]4(OC(C)=O)CO[C@@H]4C[C@H](O)[C@@]3(C)[C@H]1O)C2(C)C	1.36	0.0003 µg/mL (≈ 0.000349 µM)	0.0063 µg/mL (≈ 0.00733 µM)	0.0014 µg/mL (≈ 0.00163 µM)	0.00092 µg/mL (≈ 0.00107 µM)
CC(=O)O[C@@H]1C2=C(C)[C@@H](OC(=O)[C@H](O)[C@H](Cc3ccccc3)NC(=O)OC(C)(C)C)C[C@@](O)([C@@H](OC(=O)c3ccccc3)[C@@H]3[C@]4(OC(C)=O)CO[C@@H]4C[C@H](O)[C@@]3(C)[C@H]1O)C2(C)C	> 17.1	> 0.1 µg/mL	> 0.1 µg/mL	> 0.1 µg/mL	> 0.1 µg/mL
C=C[C@H](NC(=O)OC(C)(C)C)[C@@H](O)C(=O)O[C@H]1C[C@@]2(O)[C@@H](OC(=O)c3ccccc3)[C@@H]3[C@]4(OC(C)=O)CO[C@@H]4C[C@H](O)[C@@]3(C)[C@@H](O)[C@H](OC(C)=O)C(=C1C)C2(C)C	0.92	0.0044 µg/mL (≈ 0.00549 µM)	0.0011 µg/mL (≈ 0.00137 µM)	0.016 µg/mL (≈ 0.02 µM)	0.0018 µg/mL (≈ 0.00224 µM)
CC(=O)O[C@@H]1C2=C(C)[C@@H](OC(=O)[C@H](O)[C@@H](NC(=O)OC(C)(C)C)[C@H]3COC(C)(C)O3)C[C@@](O)([C@@H](OC(=O)c3ccccc3)[C@@H]3[C@]4(OC(C)=O)CO[C@@H]4C[C@H](O)[C@@]3(C)[C@H]1O)C2(C)C	7.91	0.086 µg/mL (≈ 0.0982 µM)	> 0.1 µg/mL	> 0.1 µg/mL	> 0.1 µg/mL
CC(=O)O[C@@H]1C2=C(C)[C@@H](OC(=O)[C@H](O)[C@@H](NC(=O)OC(C)(C)C)C(C)O)C[C@@](O)([C@@H](OC(=O)c3ccccc3)[C@@H]3[C@]4(OC(C)=O)CO[C@@H]4C[C@H](O)[C@@]3(C)[C@H]1O)C2(C)C (single isomer, unassigned) [listing 2 of 2 here]	–	> 0.1 µg/mL	> 0.1 µg/mL	> 0.1 µg/mL	> 0.1 µg/mL
